Reference: PMC2556891 (ACS chemical biology, 2008)
Changes are numbered by the printed parent chain.

What was measured:
ClC-0 [1] = molecular target: T1, ClC-0 (Torpedo marmorata, UniProt P21564); test: ClC-0 currents, inside-out patches from Xenopus oocytes; assay type: cell-based; details: intracellular application, various concentrations
T1 sequence (P21564 1-805): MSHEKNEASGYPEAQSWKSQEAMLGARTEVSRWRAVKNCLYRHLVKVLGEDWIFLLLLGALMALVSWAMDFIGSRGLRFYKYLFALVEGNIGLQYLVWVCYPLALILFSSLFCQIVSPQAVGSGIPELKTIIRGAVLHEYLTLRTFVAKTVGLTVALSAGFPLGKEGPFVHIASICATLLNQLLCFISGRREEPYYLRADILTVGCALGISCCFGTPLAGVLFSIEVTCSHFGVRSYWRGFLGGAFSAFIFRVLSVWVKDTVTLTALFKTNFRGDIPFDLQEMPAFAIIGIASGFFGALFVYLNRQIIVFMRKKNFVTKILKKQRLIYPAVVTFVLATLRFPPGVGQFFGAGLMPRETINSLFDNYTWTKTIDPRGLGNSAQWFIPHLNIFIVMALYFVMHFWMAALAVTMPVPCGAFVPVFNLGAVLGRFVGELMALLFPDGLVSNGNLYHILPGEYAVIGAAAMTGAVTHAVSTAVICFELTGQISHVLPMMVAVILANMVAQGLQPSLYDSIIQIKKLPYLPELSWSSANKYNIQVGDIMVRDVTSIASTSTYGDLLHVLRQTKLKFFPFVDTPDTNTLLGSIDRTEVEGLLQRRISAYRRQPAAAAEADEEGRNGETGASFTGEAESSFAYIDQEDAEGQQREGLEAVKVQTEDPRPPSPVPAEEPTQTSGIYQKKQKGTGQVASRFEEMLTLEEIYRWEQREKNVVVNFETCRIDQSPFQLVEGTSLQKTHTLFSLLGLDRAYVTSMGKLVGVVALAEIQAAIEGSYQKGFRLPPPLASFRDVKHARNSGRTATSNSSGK
Method in brief: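 Defolliculated Xenopus oocytes injected with 27.5 nL ClC-0 RNA (~500 ng/μL) and kept at 16 °C for 2-7 days. Test compound delivered by microfluidic switching. Holding at 0 mV; every 5 s step to +50 mV (50 ms) then −100 mV (50 ms). Instantaneous −100 mV current taken over time as I/Io; initial inhibition rate fitted; 3-5 oocytes; mean ± SEM.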

ClC-ec1 = ClC-ec1 (Escherichia coli, UniProt P37019); test: Chloride flux assay with ClC-ec1 reconstituted in vesicles; assay type: biochemical
ClC-0 [2] = molecular target: T1, ClC-0; details: cited from earlier work
[3] = Stability of DIDS in aqueous solution by reversed-phase HPLC; assay type: physicochemical
ClC-Ka = molecular target: T2, ClC-Ka (Homo sapiens, UniProt P51800); details: cited from earlier work
T2 sequence (P51800 1-687): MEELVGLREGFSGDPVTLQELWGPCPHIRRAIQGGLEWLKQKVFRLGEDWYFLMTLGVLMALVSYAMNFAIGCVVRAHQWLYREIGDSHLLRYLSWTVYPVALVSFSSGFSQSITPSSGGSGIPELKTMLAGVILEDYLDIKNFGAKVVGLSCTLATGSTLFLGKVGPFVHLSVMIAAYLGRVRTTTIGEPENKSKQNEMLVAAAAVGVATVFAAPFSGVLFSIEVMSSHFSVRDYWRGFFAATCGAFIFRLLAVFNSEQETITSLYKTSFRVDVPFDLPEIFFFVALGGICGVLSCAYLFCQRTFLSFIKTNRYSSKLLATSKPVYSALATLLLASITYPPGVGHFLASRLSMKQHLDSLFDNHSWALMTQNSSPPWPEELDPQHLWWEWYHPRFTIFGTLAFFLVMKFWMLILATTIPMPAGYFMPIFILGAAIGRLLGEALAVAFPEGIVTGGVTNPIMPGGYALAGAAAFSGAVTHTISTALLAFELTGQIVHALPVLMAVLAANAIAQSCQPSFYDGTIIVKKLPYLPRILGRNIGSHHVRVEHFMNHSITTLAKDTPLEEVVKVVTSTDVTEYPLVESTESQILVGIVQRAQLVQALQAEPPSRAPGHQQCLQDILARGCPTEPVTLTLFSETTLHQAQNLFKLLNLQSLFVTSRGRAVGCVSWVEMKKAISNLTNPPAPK
T2 sequence (Q8WZ55 1-320 Y98A partner): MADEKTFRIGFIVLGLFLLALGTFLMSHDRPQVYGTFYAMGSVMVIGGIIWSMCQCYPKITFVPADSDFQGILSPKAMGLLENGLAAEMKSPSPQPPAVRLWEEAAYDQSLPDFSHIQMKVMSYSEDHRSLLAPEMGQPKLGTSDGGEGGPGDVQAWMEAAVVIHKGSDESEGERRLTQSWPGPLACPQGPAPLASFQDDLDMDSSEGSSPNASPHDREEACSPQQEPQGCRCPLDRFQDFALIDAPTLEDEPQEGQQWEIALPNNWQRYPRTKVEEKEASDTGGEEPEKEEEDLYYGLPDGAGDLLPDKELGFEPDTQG

ClC-Ka N68D = molecular target: T3, ClC-Ka N68D (Homo sapiens, UniProt P51800, N68D); details: cited from earlier work
T3 sequence (P51800 1-687 N68D): T2 sequence (P51800 1-687) with N68D
T3 sequence (Q8WZ55 1-320 Y98A partner): T2 sequence (Q8WZ55 1-320 Y98A partner)

[4] = Hill fit of ClC-ec1 chloride flux inhibition

ClC-ec1, sequence (P37019 whole entry): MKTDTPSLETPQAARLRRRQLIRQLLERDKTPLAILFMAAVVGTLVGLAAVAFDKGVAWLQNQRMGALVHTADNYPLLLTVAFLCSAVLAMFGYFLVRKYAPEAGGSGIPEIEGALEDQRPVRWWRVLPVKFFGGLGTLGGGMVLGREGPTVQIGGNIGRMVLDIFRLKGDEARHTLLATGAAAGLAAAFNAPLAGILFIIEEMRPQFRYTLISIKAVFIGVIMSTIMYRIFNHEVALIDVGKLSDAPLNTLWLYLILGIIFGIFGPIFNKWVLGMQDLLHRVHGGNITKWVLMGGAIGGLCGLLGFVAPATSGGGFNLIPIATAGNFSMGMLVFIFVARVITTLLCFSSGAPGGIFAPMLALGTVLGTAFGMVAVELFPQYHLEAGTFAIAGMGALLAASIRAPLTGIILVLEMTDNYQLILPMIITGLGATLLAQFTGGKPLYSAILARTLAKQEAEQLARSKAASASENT

Row | SMILES | effect on ClC-0 (ClC-0 [1]) | effect on ClC-ec1 activity (ClC-ec1; at concentrations as high as 2 mM) | reversibility of ClC-0 inhibition (ClC-0 [2]) | stability in aqueous solution (reversed-phase HPLC) ([3]; after 3 h in aqueous solution) | stability in solution (HPLC) ([3]; after 48 h) | stability in solution (HPLC) ([3]; within 24 h in solution) | (A/Ao)max (ClC-ec1; [4]) | Hill coefficient n (ClC-ec1; [4]) | reversibility of ClC-Ka inhibition from the extracellular side (ClC-Ka) | decrease of apparent affinity by N68D mutation in ClC-Ka (ClC-Ka N68D)
1 | Nc1ccc(C=Cc2ccc(N)cc2S(=O)(=O)O)c(S(=O)(=O)O)c1 [DADS, 4,4′-diaminostilbene-2,2′-disulfonic acid] | no effect | does not affect | – | – | – | – | – | – | – | –
2 | O=S(=O)(O)c1cc(N=C=S)ccc1C=Cc1ccc(N=C=S)cc1S(=O)(=O)O [DIDS, 4,4′-diisothiocyanatostilbene-2,2′-disulfonic acid] | – | – | irreversible | single peak | no DIDS was apparent | partially decomposed | 1.08 | 2 | slowly reversible | 10 fold
